Test results: ChEMBL document CHEMBL4311989, “Anti-hepatitis-C virus activity and QSAR study of certain thiazolidinone and thiazolotriazine derivatives as potential NS5B polymerase inhibitors” (Eur J Med Chem, 2019)

How the values were obtained:
Hepatitis C virus = assay: Antiviral activity against HCV genotype 1a infected in human Huh7.5 cells assessed as reduction in viral replication by measuring HCV core antigen level by ELISA; assay type: functional, organism-based, Hepacivirus hominis; conditions: subtype 1a
Method in brief: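 HCV GT1a replication in Huh-7.5 human hepatoma cells; HCV core protein quantified by core antigen ELISA per kit instructions. EC50 taken as concentration reducing HCV replication by 50%, with VCH-759 as reference.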

[1] = target: RNA-directed RNA polymerase (Hepacivirus hominis, UniProt O39930); assay: Inhibition of recombinant HCV genotype 1a NS5B polymerase coincubated with HCV international ribosome entry site template sequence containing nucleotide residues 21-371 of HCV 5'-untranslated Escherichia coli DNA polymerase I region incubated for 3 hrs by scintillation/luminescence counter method; design: species or system Hepatitis C virus subtype 1a
Method in brief: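 Recombinant GT1a NS5B RdRp, […] (GenBank AF356827), used at 0.26 ug/well; VCH-759 as non-nucleoside positive control; IC50 determined.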

[2] = Cytotoxicity against human THLE2 cells assessed as reduction in cell viability incubated for 24 hrs by MTT assay; assay type: cell-based, THLE-2
Method in brief: (§1)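 Transformed normal human cells (THLE-2 liver epithelial; RPTEC/TERT1 proximal tubular epithelial) exposed to compound; viability read by MTT reduction to formazan. CC50 defined as concentration reducing cell viability by 50%; VCH-759 run as reference.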

[3] = Cytotoxicity against human RPTEC/TERT1 cells assessed as reduction in cell viability incubated for 24 hrs by MTT assay; assay type: cell-based; method in brief: as §1
[4] = Selectivity index, ratio of CC50 for human THLE2 cells to EC50 for HCV infected in human Huh7.5 cells; assay type: toxicity, cell-based; conditions: THLE2 cells (CC50) and HCV-infected Huh7.5 cells (EC50)
Method in brief: (§2)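 SI computed as CC50 on THLE-2 or RPTEC/TERT1 (MTT viability) divided by EC50 from HCV-infected Huh7.5 cells (core antigen ELISA).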

[5] = Selectivity index, ratio of CC50 for human RPTEC/TERT1 cells to EC50 for HCV infected in human Huh7.5 cells; assay type: toxicity, cell-based; conditions: read-out: Ratio CC50/EC50; method in brief: as §2
[6] = target: RNA-directed RNA polymerase (Hepacivirus hominis) (UniProt O39930); assay: Potency index, ratio of VCH-759 IC50 to compound IC50 for HCV genotype 1a recombinant NS5B polymerase coincubated with HCV international ribosome entry site template sequence containing nucleotide residues 21-371 of HCV 5'-untranslated Escherichia coli DNA polymerase I region; conditions: Hepatitis C virus subtype 1a

Row | EC50 (Hepatitis C virus) [µM] | IC50 [1] [µM] | SMILES | other results
1 | 3.8 | 0.035 | O=C(CN1C(=O)S/C(=C\c2ccccc2Cl)C1=O)Nc1ccccc1 | CC50 at 24 h [2]: 103 µM; CC50 at 24 h [3]: 161 µM; selectivity ratio [4]: 27; selectivity ratio [5]: 42.5; Ratio IC50 [6]: 4
2 | 11 | 1.2 | COc1ccc(NC(=O)CN2C(=O)S/C(=C\c3ccccc3Cl)C2=O)cc1 | 
3 | 10.8 | 0.44 | O=C(CN1C(=O)S/C(=C\c2ccc(Cl)cc2Cl)C1=O)Nc1ccccc1 | 
4 | 8.4 | 0.14 | O=C(CN1C(=O)S/C(=C\c2ccc(F)cc2)C1=O)Nc1ccccc1 | 
5 | 16.9 | 0.1 | O=C(CN1C(=O)S/C(=C\c2ccc(F)cc2)C1=O)Nc1ccc(Cl)cc1 | Ratio IC50 [6]: 1 to 2
6 | 40.1 | 0.07 | COc1ccc(N2CN=c3s/c(=C/c4ccc(F)cc4)c(=O)n3C2)cc1 | Ratio IC50 [6]: 1 to 2
7 | 13.3 | 0.62 | O=c1/c(=C\c2ccccc2)sc2n1CN(c1ccccc1)CN=2 | 
8 | 10.9 | 0.12 | O=c1/c(=C\c2ccc(Cl)cc2)sc2n1CN(c1ccccc1)CN=2 | Ratio IC50 [6]: 1 to 2
9 | 7.8 | 0.21 | O=C(CN1C(=O)S/C(=C\c2ccc(Cl)cc2)C1=O)Nc1ccc(Cl)cc1 | 
10 | 11.1 | 0.085 | O=C(CN1C(=O)S/C(=C\c2ccc(Cl)cc2)C1=O)Nc1ccccc1 | Ratio IC50 [6]: 1 to 2
11 | 10.8 | 1.82 | O=c1/c(=C\c2ccc(Cl)cc2)sc2n1CN(c1ccc(Cl)cc1)CN=2 | 
12 | 43.9 | 0.32 | COc1ccc(NC(=O)CN2C(=O)S/C(=C\c3ccc(Cl)cc3Cl)C2=O)cc1 | 
13 | 10.3 | 3.53 | COc1ccc(N2CN=c3s/c(=C/c4ccc(Cl)cc4)c(=O)n3C2)cc1 | 
14 | 44 | 5.12 | O=C(CN1C(=O)S/C(=C\c2ccc(Cl)cc2Cl)C1=O)Nc1ccc(Cl)cc1 | 
15 | 24.3 | 0.99 | COc1ccc(/C=c2/sc3n(c2=O)CN(c2ccc(Cl)cc2)CN=3)cc1 | 
16 | 5.29 | 0.14 | CC1CCC(C(=O)N(c2cc(-c3ccccc3)sc2C(=O)O)C2CCC(O)CC2)CC1 (configuration not stated) [VCH-759] | CC50 at 24 h [2]: 61.8 µM; CC50 at 24 h [3]: 81.3 µM; selectivity ratio [4]: 11.7; selectivity ratio [5]: 15.4
17 | 43.9 | 0.37 | COc1ccc(NC(=O)CN2C(=O)S/C(=C\c3ccc(Cl)cc3)C2=O)cc1 | 
18 | 12.6 | 0.2 | COc1ccc(/C=c2/sc3n(c2=O)CN(c2ccccc2)CN=3)cc1 | 
19 | 19.3 | 0.49 | O=c1/c(=C\c2ccccc2)sc2n1CN(c1ccc(Cl)cc1)CN=2 | 
20 | 14.5 | 1.37 | O=c1/c(=C\c2ccc(Cl)cc2Cl)sc2n1CN(c1ccccc1)CN=2 | 

Row | EC50 (Hepatitis C virus) [µM] | IC50 [1] [µM] | SMILES | other results
21 | 18.7 | 2.2 | O=c1/c(=C\c2ccc(F)cc2)sc2n1CN(c1ccccc1)CN=2 | 
22 | 16.7 | 0.14 | O=C(CN1C(=O)S/C(=C\c2ccccc2)C1=O)Nc1ccc(Cl)cc1 | 
23 | 7.93 | 0.28 | COc1ccc(/C=C2\SC(=O)N(CC(=O)Nc3ccc(Cl)cc3)C2=O)cc1 | 
24 | 9.5 | 0.54 | O=c1/c(=C\c2ccc(Cl)cc2Cl)sc2n1CN(c1ccc(Cl)cc1)CN=2 | 
25 | 6.47 | 2.99 | O=C(CN1C(=O)S/C(=C\c2ccccc2Cl)C1=O)Nc1ccc(Cl)cc1 | 
26 | 13.8 | 0.09 | O=c1/c(=C\c2ccccc2Cl)sc2n1CN(c1ccc(Cl)cc1)CN=2 | Ratio IC50 [6]: 1 to 2
27 | 8.98 | 0.76 | O=C(C/N=C1/S/C(=C\c2ccccc2)C(=O)N1c1ccccc1)Nc1ccccc1 | 
28 | 19.6 | 4.8 | O=C(CN1C(=O)S/C(=C\c2ccccc2)C1=O)Nc1ccccc1 | 
29 | 10.8 | 0.39 | COc1ccc(NC(=O)CN2C(=O)S/C(=C\c3ccc(F)cc3)C2=O)cc1 | 
30 | 13.5 | 1.26 | COc1ccc(N2CN=c3s/c(=C/c4ccccc4Cl)c(=O)n3C2)cc1 | 
31 | 19.6 | 0.78 | COc1ccc(/C=C2\SC(=O)N(CC(=O)Nc3ccc(OC)cc3)C2=O)cc1 | 
32 | 10.6 | 0.45 | COc1ccc(NC(=O)CN2C(=O)S/C(=C\c3ccccc3)C2=O)cc1 | 
33 | 10.8 | 0.75 | COc1ccc(N2CN=c3s/c(=C/c4ccccc4)c(=O)n3C2)cc1 | 
34 | 9.54 | 0.54 | COc1ccc(/C=c2/sc3n(c2=O)CN(c2ccc(OC)cc2)CN=3)cc1 | 
35 | 30.7 | 0.43 | O=c1/c(=C\c2ccccc2Cl)sc2n1CN(c1ccccc1)CN=2 | 
36 | 11.6 | 0.25 | COc1ccc(/C=C2\SC(=O)N(CC(=O)Nc3ccccc3)C2=O)cc1 | 
37 | 11.1 | 0.58 | N=C1S/C(=C\c2ccccc2)C(=O)N1c1ccccc1 | 
38 | 6.58 | 0.2 | O=c1/c(=C\c2ccc(F)cc2)sc2n1CN(c1ccc(Cl)cc1)CN=2 | 
39 | 13.2 | 0.22 | COc1ccc(N2CN=c3s/c(=C/c4ccc(Cl)cc4Cl)c(=O)n3C2)cc1 | 
